The source made the active and inactive calls. No cut-off for these calls is given here.
Experiments:
MDA-MB-231 = experiment: Cytotoxicity against human MDA-MB-231 cells after 48 hrs by MTT assay; type: functional, cell-based; details: MDA-MB-231, 48 h
Summary of the method: (§1)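 Cells seeded at 1.0 × 10^4 to 3.5 × 10^4 per well and incubated 24 h at 37 °C under 5% CO2. Exposed to a range of compound concentrations for 48 h, washed, then given MTT for 2 h and lysed. Absorbance read at 560 nm 45 min after lysis; IC50 from probit analysis. Cycloheximide as positive control.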

AGS [1] = experiment: Cytotoxicity against human AGS cells after 48 hrs by MTT assay; type: functional, cell-based; summary of the method: as §1
AGS [2] = experiment: Induction of apoptosis in human AGS cells assessed as early apoptosis level at 150 ug/mL after 48 hrs by Annexin V-FITC apoptosis assay; type: functional, cell-based
Summary of the method: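 AGS cells seeded at 40 × 10^4 per well and incubated 24 h at 37 °C under 5% CO2. Treated 24 and 48 h with test compound at 15 μg/mL, or cycloheximide at 150 μg/mL as positive control; untreated cells as negative control. Trypsinized, pelleted, then resuspended in binding buffer (0.1 M Hepes/NaOH, 1.4 M NaCl, 25 mM CaCl2). Stained with FITC-annexin V plus PI for 15 min, dark, room temperature. Flow cytometry within 1 h; early apoptosis counted as AV+/PI−.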

HT-29 = experiment: Cytotoxicity against human HT-29 cells after 48 hrs by MTT assay; type: functional, cell-based; details: HT-29, 48 h; summary of the method: as §1
MCF7 = experiment: Cytotoxicity against human MCF7 cells after 48 hrs by MTT assay; type: functional, cell-based; details: MCF7, 48 h; summary of the method: as §1
NIH3T3 = experiment: Cytotoxicity against mouse NIH/3T3 cells after 48 hrs by MTT assay; type: functional, cell-based; details: NIH3T3, 48 h; summary of the method: as §1
AGS [3] = experiment: Induction of apoptosis in human AGS cells assessed as early apoptosis level at 15 ug/mL after 48 hrs by Annexin V-FITC apoptosis assay; type: functional
Summary of the method: (§2)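 Cells plated at 40 × 10^4 per well, grown 24 h at 37 C in 5% CO2, then exposed to compound at 15 μg/mL for the stated time. Harvested by rapid trypsinisation, pelleted, resuspended in binding buffer (0.1 M Hepes/NaOH, 1.4 M NaCl, 25 mM CaCl2). Stained with FITC-annexin V and PI for 15 min, dark, room temperature. Flow cytometry within 1 h; early apoptosis scored as AV+/PI−. Untreated cells as negative control, cycloheximide 150 μg/mL as positive control.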

AGS [4] = experiment: Induction of apoptosis in human AGS cells assessed as early apoptosis level at 15 ug/mL after 24 hrs by Annexin V-FITC apoptosis assay; type: functional; summary of the method: as §2

SMILES | IC50 (MDA-MB-231) [nM] | IC50 (AGS [1]) [µM] | Activity (AGS [2]) | IC50 (HT-29) [µM] | IC50 (MCF7) [µM] | IC50 (NIH3T3) [µM] | Activity (AGS [3]) [%] | Activity (AGS [4]) [%]
C[C@@H]1C[C@@H]([C@H](O)CC2CC(=O)NC(=O)C2)C(=O)[C@@H](C)C1 [CYCLOHEXIMIDE] | 1200 | 3.6 | Active | 12.8 | > 100 | 1.1 |  | 
Cc1cc2c(c(C)c1CCOS(=O)(=O)O)C(=O)[C@@H](C)[C@@H]2O | > 100000 | 23.9 |  | 68.8 | 64.4 | 46.8 | 25.2 | 6.8

From ChEMBL document CHEMBL1821648, “(2S,3S)-sulfated pterosin C, a cytotoxic sesquiterpene from the Bangladeshi mangrove fern Acrostichum aureum” (J Nat Prod, 2011)
